{"source": "paper PMC5084670", "about": "(Cancer Science, 2016)", "key": {"[1]": {"test": "Pharmacokinetics of sonidegib in plasma", "type": "in vivo, human", "details": "for Exposure accumulation as the AUC ratio / AUC accumulation: cycle 1 day 15; for AUC(0-t) / Tmax / Cmax: human, plasma, oral; for Tmax: T max; for Cmax: C max"}, "advanced solid tumors": {"tested_on": "advanced solid tumors", "test": "Tumor response by RECIST version 1.0", "type": "in vivo, human", "outline": "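Daily oral test compound was given in 28-day cycles to adults with advanced solid tumors who had measurable or evaluable disease. Investigators judged tumor response from CT or MRI scans according to RECIST version 1.0.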"}, "[2]": {"details": "cited from earlier work"}, "[3]": {"tested_on": "murine model of MB with deletion of PTCH1", "details": "cited from earlier work"}}}
{"smiles": "Cc1c(C(=O)Nc2ccc(N3C[C@@H](C)O[C@@H](C)C3)nc2)cccc1-c1ccc(OC(F)(F)F)cc1", "note": "[Sonidegib]", "values": [{"measurement": "Steady state", "setting": "[1]; both groups", "result": "not achieved within cycle 1"}, {"measurement": "Plasma concentration at 168 h after a single dose", "setting": "[1]; both groups at every dose", "result": "detected"}, {"measurement": "Exposure accumulation as the AUC ratio", "setting": "[1]; group 1, 400 mg", "result": 4.9, "unit": "fold"}, {"measurement": "Accumulation in trough levels", "setting": "[1]; group 1, 400 mg, cycle 2 day 1 vs 24-h post-dose concentration in run-in", "result": 12.4, "unit": "fold"}, {"measurement": "Accumulation in trough levels", "setting": "[1]; group 1, 400 mg, cycle 2 day 22 vs 24-h post-dose concentration in run-in", "result": 19.6, "unit": "fold"}, {"measurement": "Exposure accumulation as the AUC ratio", "setting": "[1]; group 1, 600 mg", "result": 4.6, "unit": "fold"}, {"measurement": "Accumulation in trough levels", "setting": "[1]; group 1, 600 mg, cycle 2 day 1 vs 24-h post-dose concentration in run-in", "result": 14.3, "unit": "fold"}, {"measurement": "Accumulation in trough levels", "setting": "[1]; group 1, 600 mg, cycle 2 day 22 vs 24-h post-dose concentration in run-in", "result": 19.9, "unit": "fold"}, {"measurement": "AUC accumulation", "setting": "[1]; group 2, 400 mg", "result": "approximately 4.3 fold"}, {"measurement": "Trough accumulation", "setting": "[1]; group 2, 400 mg, cycle 2 day 1", "result": 13.9, "unit": "fold"}, {"measurement": "Trough accumulation", "setting": "[1]; group 2, 400 mg, cycle 2 day 22", "result": 16.3, "unit": "fold"}, {"measurement": "AUC accumulation", "setting": "[1]; group 2, 600 mg", "result": "~4.2", "unit": "fold"}, {"measurement": "Trough accumulation", "setting": "[1]; group 2, 600 mg, cycle 2 day 1", "result": 12.3, "unit": "fold"}, {"measurement": "Trough accumulation", "setting": "[1]; group 2, 600 mg, cycle 2 day 22", "result": 13.8, "unit": "fold"}, {"measurement": "AUC accumulation", "setting": "[1]; group 2, 800 mg", "result": "~6.0", "unit": "fold"}, {"measurement": "AUC(0-t)", "setting": "[1]; 400 mg q.d., AUClast, cycle 1, day 15 (last sampling 24 h), group 2, 400 mg q.d., n = 9, geometric mean (% CV)", "result": 12300, "unit": "ng·h/mL"}, {"measurement": "AUC(0-t)", "setting": "[1]; 400 mg, AUC0–24, pharmacokinetic run-in (single dose), group 1, 400 mg, n = 12, geometric mean (% CV)", "result": 2010, "unit": "ng·h/mL"}, {"measurement": "AUC(0-t)", "setting": "[1]; 400 mg, AUC0–24, pharmacokinetic run-in (single dose), group 2, 400 mg, n = 12, geometric mean (% CV)", "result": 2890, "unit": "ng·h/mL"}, {"measurement": "Tmax", "setting": "[1]; 400 mg, cycle 1, day 15, group 1, 400 mg q.d., n = 12, median", "result": 2, "unit": "h"}, {"measurement": "Tmax", "setting": "[1]; 400 mg, pharmacokinetic run-in (single dose), group 1, 400 mg, n = 12, median", "result": 3, "unit": "h"}, {"measurement": "Tmax", "setting": "[1]; 400 mg, pharmacokinetic run-in (single dose), group 2, 400 mg, n = 12, median", "result": 3, "unit": "h"}, {"measurement": "AUC(0-t)", "setting": "[1]; 600 mg, AUC0–24, pharmacokinetic run-in (single dose), group 1, 600 mg, n = 9, geometric mean (% CV)", "result": 3330, "unit": "ng·h/mL"}, {"measurement": "AUC(0-t)", "setting": "[1]; 600 mg, AUC0–24, pharmacokinetic run-in (single dose), group 2, 600 mg, n = 8, geometric mean (% CV)", "result": 3420, "unit": "ng·h/mL"}, {"measurement": "Cmax", "setting": "[1]; 600 mg, cycle 1, day 15, group 1, 600 mg q.d., n = 8, geometric mean (% CV)", "result": 1010, "unit": "ng/mL"}, {"measurement": "Tmax", "setting": "[1]; 600 mg, cycle 1, day 15, group 1, 600 mg q.d., n = 8, median", "result": 2, "unit": "h"}, {"measurement": "Tmax", "setting": "[1]; 600 mg, cycle 1, day 15, group 2, 600 mg q.d., n = 5, median", "result": 4, "unit": "h"}, {"measurement": "Tmax", "setting": "[1]; 600 mg, pharmacokinetic run-in (single dose), group 1, 600 mg, n = 9, median", "result": 2, "unit": "h"}, {"measurement": "Tmax", "setting": "[1]; 600 mg, pharmacokinetic run-in (single dose), group 2, 600 mg, n = 8, median", "result": 3, "unit": "h"}, {"measurement": "AUC(0-t)", "setting": "[1]; 800 mg, AUC0–24, pharmacokinetic run-in (single dose), group 2, 800 mg, n = 4, geometric mean (% CV)", "result": 3650, "unit": "ng·h/mL"}, {"measurement": "Cmax", "setting": "[1]; 800 mg, cycle 1, day 15, group 2, 800 mg q.d., n = 2, geometric mean (% CV)", "result": 1230, "unit": "ng/mL"}, {"measurement": "Tmax", "setting": "[1]; 800 mg, pharmacokinetic run-in (single dose), group 2, 800 mg, n = 4, median", "result": 2, "unit": "h"}, {"measurement": "Tmax", "setting": "[1]; after a single dose in run-in period and repeated dosing in cycle 1 day 15, both groups", "result": "2 to 4", "unit": "h"}, {"measurement": "Stable disease (SD), number of patients", "setting": "advanced solid tumors; group 1, 400 mg", "result": 4, "unit": "patients"}, {"measurement": "Stable disease (SD), number of patients", "setting": "advanced solid tumors; group 1, 600 mg", "result": 1, "unit": "patients"}, {"measurement": "Progressive disease, patients", "setting": "advanced solid tumors; group 1, 15 patients", "result": 71, "unit": "%"}, {"measurement": "Stable disease (SD), patients", "setting": "advanced solid tumors; group 1, five patients", "result": 24, "unit": "%"}, {"measurement": "Complete response or partial response", "setting": "advanced solid tumors; group 1 and group 2", "result": "Neither complete response nor partial response was observed"}, {"measurement": "Stable disease (SD), number of patients", "setting": "advanced solid tumors; group 2, 600 mg", "result": "three"}, {"measurement": "Best overall response SD, patients", "setting": "advanced solid tumors; group 2, 10 patients", "result": 42, "unit": "%"}, {"measurement": "Progressive disease, patients", "setting": "advanced solid tumors; group 2, nine patients", "result": 38, "unit": "%"}, {"measurement": "Commonly reported AE: alopecia", "setting": "[2]", "result": 63, "unit": "%"}, {"measurement": "Commonly reported AE: asthenia", "setting": "[2]", "result": 36, "unit": "%"}, {"measurement": "Commonly reported AE: dysgeusia", "setting": "[2]", "result": 70, "unit": "%"}, {"measurement": "Commonly reported AE: weight loss", "setting": "[2]", "result": 46, "unit": "%"}, {"measurement": "Antitumor activity", "setting": "[3]", "result": "antitumor activity"}]}
